Measured values taken from ChEMBL document CHEMBL5107950, “Structure-based design of haloperidol analogues as inhibitors of acetyltransferase Eis from Mycobacterium tuberculosis to overcome kanamycin resistance” (RSC Med Chem, 2021).
In brackets after ≈: the same amount, converted by molar mass. Activity calls are given as the source filed them. The calls are words filed in the database; no cut-off is given here.

Tests used:
[1] = test system: Mycolicibacterium smegmatis; assay: Synergistic antibacterial activity against Mycobacterium smegmatis mc2 155 assessed as fold reduction in MIC value at 8 ug/ml in presence of spectinomycin by checkerboard assay; type: functional; details: dose 8 µg/ml
[2] = test system: Mycobacterium avium; assay: Antibacterial activity against Mycobacterium avium ATCC 25921 assessed as inhibition of bacterial growth incubated upto 3 weeks hrs by resazurin dye based double-dilution method; type: functional; details: ATCC 25921, 504 h
Outline: (§1)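 Double-dilution broth MIC. Media: M. smegmatis, Mueller-Hinton; M. abscessus, 7H9 + 0.05% Tween80 + 0.4% glycerol; mc²6230, 7H9 + 0.05% tyloxapol, 0.5% glycerol, 10% OADC, 0.2% casamino acids, 24 µg/mL pantothenate; other mycobacteria, 7H9 + 0.05% Tween80, 0.4% glycerol, 10% ADC. Inoculum from agar set to 0.5 McFarland, then diluted 1:100.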

[3] = test system: Mycobacteroides abscessus; assay: Antibacterial activity against Mycobacterium abscessus ATCC 19977 assessed as inhibition of bacterial growth incubated upto 3 weeks hrs by resazurin dye based double-dilution method; type: functional; details: ATCC 19977, 504 h; outline: as §1
[4] = test system: Mycobacterium tuberculosis; assay: Antibacterial activity against Mycobacterium tuberculosis H37Ra ATCC NRS22 assessed as inhibition of bacterial growth incubated upto 3 weeks hrs by resazurin dye based double-dilution method; type: functional; details: H37Ra ATCC NRS22, 504 h; outline: as §1
[5] = test system: Mycobacterium tuberculosis; assay: Potentiation of kanamycin-induced antibacterial activity against Mycobacterium tuberculosis H37Rv assessed as kanamycin MIC incubated for 1 day followed by kanamycin addition for 6 days and by Alamar blue assay; type: functional; details: 168 h, time 7 day
Outline: (§2)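 Mtb in 7H9 + 10% ADC, 0.05% Tween 80, 0.4% glycerol at 37 °C. Inoculum adjusted to OD600 0.2, diluted 1:25. Cells preincubated 24 h at 37 °C with compound (100 µL of 200 µM solution). KAN then added: H37Rv at 2.5 and 1.25 µg/mL; K204 at 10, 5, 2.5, 1.25 µg/mL. Incubated 6 days, AlamarBlue added, colour read at 24 and 48 h. MIC = lowest KAN with no colour change. At least twice in duplicate.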

[6] = test system: Mycobacterium tuberculosis; assay: Potentiation of kanamycin-induced antibacterial activity against Mycobacterium tuberculosis K204 assessed as kanamycin MIC incubated for 1 day followed by kanamycin addition for 6 days and by Alamar blue assay; type: functional; details: K204, 168 h, time 7 day; outline: as §2
[7] = test system: Mycolicibacterium smegmatis; assay: Synergistic antibacterial activity against Mycobacterium smegmatis mc2 155 assessed as fold reduction in MIC value at 8 ug/ml in presence of clarithromycin by checkerboard assay; type: functional; details: dose 8 µg/ml
[8] = target: T1, N-acetyltransferase Eis (Mycobacterium tuberculosis (strain ATCC 25618 / H37Rv), UniProt P9WFK7); assay: Inhibition of Mycobacterium tuberculosis Eis assessed as Eis-mediated kanamycin acetylation preincubated for 10 mins followed by substrate addition and measured for 2 to 5 mins using acetyl-CoA as substrate in presence of kanamycin by UV-Vis spectroscopy analysis
T1 sequence (P9WFK7 whole entry): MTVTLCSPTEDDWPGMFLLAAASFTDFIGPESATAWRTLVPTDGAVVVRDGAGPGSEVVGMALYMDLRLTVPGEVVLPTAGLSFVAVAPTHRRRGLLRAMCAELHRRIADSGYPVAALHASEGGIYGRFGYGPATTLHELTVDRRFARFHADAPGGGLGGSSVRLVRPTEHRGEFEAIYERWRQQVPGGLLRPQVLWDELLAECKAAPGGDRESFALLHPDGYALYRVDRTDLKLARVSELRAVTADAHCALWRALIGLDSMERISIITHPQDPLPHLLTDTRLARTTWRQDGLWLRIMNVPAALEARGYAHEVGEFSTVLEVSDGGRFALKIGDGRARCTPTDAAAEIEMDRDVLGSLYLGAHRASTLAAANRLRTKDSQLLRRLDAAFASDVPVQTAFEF
Outline: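 Recombinant Eis (1 µM) mixed with KAN (400 µM) in 50 mM Tris-HCl pH 8.0 and preincubated 10 min with 5-fold serially diluted inhibitor (10% DMSO in buffer). Reaction started with AcCoA and DTNB (2 mM each, as added). Absorbance read every 30 s for 20 min. Initial rates (first 2-5 min) fitted to Hill plot for IC50. At least triplicate.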

[9] = test system: Mycobacterium intracellulare; assay: Antibacterial activity against Mycobacterium intracellulare ATCC 13950 assessed as inhibition of bacterial growth incubated upto 3 weeks hrs by resazurin dye based double-dilution method; type: functional; details: ATCC 13950, 504 h; outline: as §1
[10] = test system: Mycolicibacterium smegmatis; assay: Antibacterial activity against Mycobacterium smegmatis mc2 155 assessed as inhibition of bacterial growth incubated upto 3 weeks hrs by resazurin dye based double-dilution method; type: functional; details: mc2 155, 504 h; outline: as §1
[11] = target: T1, N-acetyltransferase Eis; assay: Competitive inhibition of Mycobacterium tuberculosis Eis assessed as reduction in Eis-mediated kanamycin acetylation preincubated for 10 mins followed by substrate addition and measured for 2 to 5 mins using acetyl-CoA as substrate in presence of kanamycin by Lineweaver-Burk plot analysis
Outline: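 Same DTNB-coupled Eis acetylation assay used for IC50, run as Michaelis-Menten kinetics with inhibitor at 0-1 μM. Vmax and Km from these fits used to determine mode of inhibition. Quadruplicate.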

[12] = Metabolic stability in mouse liver microsomes at 2 to 4 uM incubated for 30 mins by LC-MS/MS analysis; type: ADME, Microsome; details: dose 2-4 µM, read-out: Stability
[13] = Metabolic stability in human liver microsomes at 2 to 4 uM incubated for 30 mins by LC-MS/MS analysis; type: ADME, Microsome; details: dose 2-4 µM, read-out: Stability
[14] = test system: Mycobacterium intracellulare; assay: Antibacterial activity against Mycobacterium intracellulare ATCC 13950 in presence of clarithromycin by checkerboard assay; type: functional, organism-based
Outline: (§3)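 Checkerboard in 96-well plates. Antibiotic two-fold serially diluted along columns, haloperidol derivative two-fold along rows. Bacteria prepared as for the MIC determination. MICs alone and in combination used to calculate FICI. At least duplicate independent trials.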

[15] = test system: Mycobacterium avium; assay: Antibacterial activity against Mycobacterium avium ATCC 25921 in presence of spectinomycin by checkerboard assay; type: functional, organism-based; outline: as §3
[16] = test system: Mycobacteroides abscessus; assay: Synergistic antibacterial activity against Mycobacterium abscessus ATCC 19977 assessed as reduction in bacterial growth presence of spectinomycin by checkerboard assay; type: functional, organism-based; outline: as §3
[17] = test system: Mycolicibacterium smegmatis; assay: Synergistic antibacterial activity against Mycobacterium smegmatis mc2 155 assessed as fold reduction in MIC value at 8 ug/ml in presence of clofazimine by checkerboard assay; type: functional, organism-based; details: dose 8.0 µg/ml
[18] = test system: Mycobacterium intracellulare; assay: Antibacterial activity against Mycobacterium intracellulare ATCC 13950 in presence of spectinomycin by checkerboard assay; type: functional, organism-based; outline: as §3
[19] = test system: Mycobacteroides abscessus; assay: Synergistic antibacterial activity against Mycobacterium abscessus ATCC 19977 in presence of clofazimine by checkerboard assay; type: functional, organism-based; outline: as §3
[20] = test system: Mycobacterium avium; assay: Antibacterial activity against Mycobacterium avium ATCC 25921 in presence of clarithromycin by checkerboard assay; type: functional, organism-based; outline: as §3
[21] = test system: Mycobacterium intracellulare; assay: Antibacterial activity against Mycobacterium intracellulare ATCC 13950 in presence of clofazimine by checkerboard assay; type: functional, organism-based; outline: as §3
[22] = test system: Mycobacterium tuberculosis; assay: Synergistic antibacterial activity against Mycobacterium tuberculosis H37Ra ATCC NRS22 in presence of spectinomycin by checkerboard assay; type: functional, organism-based; outline: as §3
[23] = test system: Mycobacterium avium; assay: Antibacterial activity against Mycobacterium avium ATCC 25921 in presence of clofazimine by checkerboard assay; type: functional, organism-based; outline: as §3
[24] = test system: A549; assay: Cytotoxicity against human A549 cells assessed as reduction in cell viability at 25 uM incubated for 24 hrs by resazurin assay; type: toxicity, cell-based; details: a549, 24 h
Outline: (§4)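 Resazurin viability assay in DMEM + 10% FBS, 1% penicillin/streptomycin, 37 °C, 5% CO₂. Seeding: HEK-293 and J774A.1 at 1×10^4 cells/mL, A549 at 5×10^3 cells/mL. After 24 h, compounds added (0.78-200 μM, 0.5% DMSO final). Resazurin added 24 h later, read after 6 h. 1% Triton X as positive control. Quadruplicate.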

[25] = test system: Mycobacterium tuberculosis; assay: Antibacterial activity against Mycobacterium tuberculosis K204 assessed as inhibition of bacterial growth at 100 uM incubated for 24 hrs by Alamar blue assay; type: functional, organism-based
[26] = test system: Escherichia coli; assay: Antibacterial activity against Escherichia coli MC1061 assessed as inhibition of bacterial growth incubated upto 3 weeks hrs by resazurin dye based double-dilution method; type: functional, organism-based
[27] = test system: Mycobacterium tuberculosis; assay: Antibacterial activity against Mycobacterium tuberculosis H37Rv assessed as inhibition of bacterial growth at 100 uM incubated for 24 hrs by Alamar blue assay; type: functional, organism-based
[28] = test system: HEK293; assay: Cytotoxicity against human HEK293 cells assessed as reduction in cell viability at 25 uM incubated for 24 hrs by resazurin assay; type: toxicity, cell-based; details: hek293, 24 h; outline: as §4
[29] = test system: J774.A1; assay: Cytotoxicity against mouse J774.A1 cells assessed as reduction in cell viability at 25 uM incubated for 24 hrs by resazurin assay; type: toxicity, cell-based; details: j774.a1, 24 h; outline: as §4
[30] = test system: Mycobacteroides abscessus; assay: Synergistic antibacterial activity against Mycobacterium abscessus ATCC 19977 in presence of clarithromycin by checkerboard assay; type: functional, organism-based; outline: as §3

Row | Compound | fold change (FC) [1] | MIC [2] | MIC [3] | MIC [4] | MIC [5] | MIC [6] | fold change (FC) [7] | IC50 [8] | MIC [9] | MIC [10] | remaining at 0.5 h [12] | remaining at 0.5 h [13] | also measured
1 | O=C(CCCN1CCC(O)(c2ccc(Br)cc2)CC1)c1ccc(F)cc1 [BROMPERIDOL] | 16 | 62.5 µM (≈ 26.3 µg/mL) | > 62.5 µM | > 62.5 µM | ≤ 1.25 µg/mL | 5 µg/mL | 4 | 520 nM | 62.5 µM (≈ 26.3 µg/mL) | > 62.5 µM |  |  | Ki [11]: 240 nM
2 | CC(C)(C)c1ccc(C(=O)CCCN2CCC(O)(c3ccc(F)cc3)CC2)cc1 | 16 | 31.3 µM (≈ 12.4 µg/mL) | > 62.5 µM | 15.6 µM (≈ 6.2 µg/mL) |  |  | 4 | 200000 nM | 31.3 µM (≈ 12.4 µg/mL) | 62.5 µM (≈ 24.8 µg/mL) | 48% | 50% | 
3 | O=C(CCCN1CCC(O)(c2ccc(Br)cc2)CC1)c1ccc(Cl)cc1 | 16 | > 62.5 µM | > 62.5 µM | 7.8 µM (≈ 3.41 µg/mL) | ≤ 1.25 µg/mL | 10 µg/mL | 4 | 1100 nM | 62.5 µM (≈ 27.3 µg/mL) | 31.3 µM (≈ 13.7 µg/mL) | 83% | 36% | Activity [14]: Active; Activity [15]: Active; Activity [16]: Active; Activity [17]: Active; Activity [18]: Active; Activity [19]: Active; Activity [20]: Active; Activity [21]: Active; Activity [22]: Active; Activity [23]: Active
4 | CC(C)(C)c1ccc(C(=O)CCCN2CCC(O)(c3ccc(Br)cc3)CC2)cc1 | 16 | 7.8 µM (≈ 3.58 µg/mL) | > 62.5 µM | 3.9 µM (≈ 1.79 µg/mL) |  |  | 4 | > 200000 nM | 7.8 µM (≈ 3.58 µg/mL) | 15.6 µM (≈ 7.15 µg/mL) | 58% | 56% | Activity [24]: Toxic; inhibition [25]: Active; inhibition [26]: Active; inhibition [27]: Active; Activity [28]: Toxic; Activity [29]: Toxic
5 | O=C(CCCN1CC=C(c2ccc(Cl)cc2)CC1)c1ccc(F)cc1 |  | 31.3 µM (≈ 11.2 µg/mL) | > 62.5 µM | 7.8 µM (≈ 2.79 µg/mL) |  |  |  | 560 nM | 15.6 µM (≈ 5.58 µg/mL) | > 62.5 µM | 90% | 30% | 
6 | O=C(CCCN1CCC(O)(c2ccc(F)cc2)CC1)c1ccc(F)cc1 | 16 | > 62.5 µM | > 62.5 µM | > 62.5 µM | ≤ 1.25 µg/mL | 5 µg/mL | 4 | 760 nM | > 62.5 µM | > 62.5 µM |  |  | Ki [11]: 910 nM
7 | O=C(CCCN1CCC(O)(c2ccc(F)cc2)CC1)c1ccc(Cl)cc1 | 16 | > 62.5 µM | > 62.5 µM | > 62.5 µM | ≤ 1.25 µg/mL | 10 µg/mL | 4 | 2600 nM | > 62.5 µM | > 62.5 µM |  |  | Activity [14]: Active; Activity [15]: Active; Activity [16]: Active; Activity [17]: Active; Activity [18]: Active; Activity [19]: Active; Activity [20]: Active; Activity [21]: Active; Activity [30]: Active; Activity [22]: Active; Activity [23]: Active
